Measured values: ChEMBL document CHEMBL1152606, “Thienylhalomethylketones: Irreversible glycogen synthase kinase 3 inhibitors as useful pharmacological tools” (Bioorg Med Chem, 2009)
pIC50: −log10 of the molar value.

Target: Glycogen synthase kinase-3 beta (Homo sapiens, UniProt P49841)
Experiment: Inhibition of GSK3-beta by liquid scintillation counting
How it was run: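 GSK-3β enzyme incubated with test compound at various concentrations, GS-1 peptide substrate (15 mM as printed), 15 μM ATP plus 0.2 μCi [γ-32P]ATP, in 50 mM Tris pH 7.5, 10 mM MgCl2, 1 mM EGTA, 1 mM EDTA; 20 min at 37 °C. Aliquots spotted on P81 phosphocellulose, washed in 1% phosphoric acid, counted by liquid scintillation.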

Sequence of Glycogen synthase kinase-3 beta (P49841 whole entry): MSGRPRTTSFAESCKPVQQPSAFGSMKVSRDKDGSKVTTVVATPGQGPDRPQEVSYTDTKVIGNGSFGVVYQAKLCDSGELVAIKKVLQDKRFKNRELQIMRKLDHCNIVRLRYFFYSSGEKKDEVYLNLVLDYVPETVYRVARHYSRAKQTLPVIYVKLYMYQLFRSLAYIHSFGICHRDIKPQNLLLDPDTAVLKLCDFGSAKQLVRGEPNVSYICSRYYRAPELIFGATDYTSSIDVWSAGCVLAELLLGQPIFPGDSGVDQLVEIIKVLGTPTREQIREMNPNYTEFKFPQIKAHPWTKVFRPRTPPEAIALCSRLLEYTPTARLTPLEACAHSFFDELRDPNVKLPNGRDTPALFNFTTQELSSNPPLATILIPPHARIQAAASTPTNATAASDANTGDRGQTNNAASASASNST

SMILES | pIC50
O=Nn1c2ccccc2c2cc(Cl)ccc21 | < 4.00
CCOC(=O)c1sc(C)c(C)c1O | < 4.00
O=Cc1cccs1 [2-THIOPHENENECARBOXALDEHYDE] | < 4.00
CCOC(=O)c1cccs1 | < 4.00
CC(=O)c1ccccc1 [ACETOPHENONE] | < 4.00
O=C(CCCCl)c1ccc(Br)s1 | < 4.00
CC(=O)c1ccc(Cl)cc1 | < 4.00
CCOC(=O)c1ccccc1 [ETHYL BENZOATE] | < 4.00
c1ccc(-c2nc(-c3ccccc3)n(-c3ccccc3)n2)cc1 | < 4.00
O=Cc1cc(Br)c(Br)s1 | < 4.00
OC(CCl)c1sc(Br)c(Br)c1Br (stereo unspecified) | 4.12
O=C(Nn1c2ccccc2c2ccccc21)c1ccccc1 | < 4.00
CC(N)Cc1cc(Cl)cs1 (stereo unspecified) | < 4.00
O=C(CCCCl)c1ccc(Cl)s1 | < 4.00
CCOC(=O)c1sc(SC(C)=O)cc1O | 4.60
N=C(c1ccccc1Cl)c1ccccc1N(NC(=O)c1ccccc1)c1ccccc1 | < 4.00
O=C(CCCCl)c1cc(Cl)sc1Cl | < 4.00
COc1cc2c(cc1OC)C(=O)CC2 | < 4.00
CCSC1=NC(c2ccccc2)=NN(c2ccccc2)c2ccccc21 | < 4.00
O=C(CBr)c1ccc(Br)s1 | 6.00
O=C(CBr)c1sc(Br)cc1Br | 6.00
